The values that follow come from ChEMBL document CHEMBL5696442, “Discovery of type II inhibitors of TGFβ-activated kinase 1 (TAK1) and mitogen-activated protein kinase kinase kinase kinase 2 (MAP4K2)” (J Med Chem, 2015).

Series [1] deals with 5'-AMP-activated protein kinase catalytic subunit alpha-2 (Homo sapiens) (UniProt P54646). The series is described as follows: Inhibition of AMPKa2 Lys1 labeling site in human Huh-7 cells at 1 uM by KiNativ Profiling analysis relative to control. Format: cell-based.
Series [2] deals with Calcium/calmodulin-dependent protein kinase type II subunit delta (Homo sapiens) (UniProt Q13557). The series is described as follows: Inhibition of CaMK2d Lys2 labeling site in human Huh-7 cells at 1 uM by KiNativ Profiling analysis relative to control. The series is classed as cell-based.
The target in series [3] is Cyclin-dependent kinase 10 (Homo sapiens) (UniProt Q15131). Nature of the series: Inhibition of CDK10 Lys2 labeling site in human Huh-7 cells at 1 uM by KiNativ Profiling analysis relative to control. The series is classed as cell-based.
Series [4] deals with Mitogen-activated protein kinase 3 (Homo sapiens) (UniProt P27361). The series is described as follows: Inhibition of Erk1 Lys2 labeling site harbouring DLKPSNLLINTTCDLK in human Huh-7 cell lysate at 1 uM by KiNativ Profiling analysis relative to control. Format: subcellular.
Series [5] deals with Phosphatidylinositol 4,5-bisphosphate 3-kinase catalytic subunit beta isoform (Homo sapiens) (UniProt P42338). The series is described as follows: Inhibition of PIK3CB (unknown origin) at 1 uM by Ambit Kinomescan binding assay relative to control; values are per cent of control.
Series [6] concerns the target Serine/threonine-protein kinase 10 (Homo sapiens) (UniProt O94804). Nature of the series: Inhibition of LOK (unknown origin) at 1 uM by Ambit Kinomescan binding assay relative to control; values are per cent of control.
For series [7], the target named is 5'-AMP-activated protein kinase catalytic subunit alpha-1 (Homo sapiens) (UniProt Q13131). Nature of the series: Inhibition of AMPKa1 ATP Loop labeling site in human A-375 cells at 5 uM by KiNativ Profiling analysis relative to control. The series is classed as cell-based.
Series [8] addresses Ephrin type-A receptor 1 (Homo sapiens) (UniProt P21709). Nature of the series: Inhibition of EPHA1 (unknown origin) at 10 uM by Ambit Kinomescan binding assay.
Series [9] concerns the target Phosphatidylinositol 4,5-bisphosphate 3-kinase catalytic subunit beta isoform (Homo sapiens) (UniProt P42338). The series is described as follows: Inhibition of PIK3CB ATP labeling site in human Huh-7 cells at 10 uM by KiNativ Profiling analysis relative to control. Format: cell-based.
Series [10] addresses Angiopoietin-1 receptor (Homo sapiens) (UniProt Q02763). The series is described as follows: Inhibition of TIE2 (unknown origin) at 10 uM by Ambit Kinomescan binding assay relative to control; values are per cent of control.
The target of series [11] is Tyrosine-protein kinase Fes/Fps (Homo sapiens, UniProt P07332). The series is described as follows: Inhibition of FES K1 labeling site in human Huh-7 cells at 1 uM by KiNativ Profiling analysis relative to control. Format: cell-based.
Series [12] is described as follows: Cmax in Swiss albino mouse at 1 mg/kg, iv measured upto 24 hrs by LC/MS/MS analysis. Particulars: in vivo. Format: ADME, organism-based. Summed up:
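Male Swiss albino mice. […] Blood was taken into K2EDTA from three mice per time point, from 0 to 24 h. Plasma was precipitated with acetonitrile and analysed by LC/MS/MS (LLOQ 1.138 ng/mL).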

In series [13] the target is T1, PAN2-PAN3 deadenylation complex subunit PAN3 (Homo sapiens) (UniProt Q58A45).
T1 sequence (whole entry): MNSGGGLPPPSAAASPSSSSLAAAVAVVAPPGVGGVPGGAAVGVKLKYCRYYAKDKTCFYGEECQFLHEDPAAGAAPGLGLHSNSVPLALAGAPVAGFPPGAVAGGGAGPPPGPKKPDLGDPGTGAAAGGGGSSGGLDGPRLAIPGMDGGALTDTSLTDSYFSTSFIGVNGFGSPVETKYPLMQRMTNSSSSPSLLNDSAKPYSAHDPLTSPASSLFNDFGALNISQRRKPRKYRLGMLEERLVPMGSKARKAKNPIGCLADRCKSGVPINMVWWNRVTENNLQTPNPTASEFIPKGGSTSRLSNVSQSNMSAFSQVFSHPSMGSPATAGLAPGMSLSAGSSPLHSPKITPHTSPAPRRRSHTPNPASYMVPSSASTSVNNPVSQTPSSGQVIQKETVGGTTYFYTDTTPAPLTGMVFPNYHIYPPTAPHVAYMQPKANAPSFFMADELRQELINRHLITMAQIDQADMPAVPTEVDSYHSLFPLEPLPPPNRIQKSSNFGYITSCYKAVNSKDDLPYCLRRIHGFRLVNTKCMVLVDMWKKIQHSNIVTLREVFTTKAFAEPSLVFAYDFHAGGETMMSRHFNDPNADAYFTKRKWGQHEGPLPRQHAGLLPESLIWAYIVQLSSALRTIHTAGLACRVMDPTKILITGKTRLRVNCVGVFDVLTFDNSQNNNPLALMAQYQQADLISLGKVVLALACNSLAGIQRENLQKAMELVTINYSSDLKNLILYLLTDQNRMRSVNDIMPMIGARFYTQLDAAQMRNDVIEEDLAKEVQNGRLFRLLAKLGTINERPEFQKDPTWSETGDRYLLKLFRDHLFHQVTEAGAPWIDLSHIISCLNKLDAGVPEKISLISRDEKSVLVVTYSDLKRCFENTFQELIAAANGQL
Nature of the series: Inhibition of PAN3 KD labeling site in human Huh-7 cells at 1 uM by KiNativ Profiling analysis relative to control. The series is classed as cell-based.

Series [14] addresses Death-associated protein kinase 1 (Homo sapiens) (UniProt P53355). The series is described as follows: Inhibition of DAPK1 (unknown origin) at 10 uM by Ambit Kinomescan binding assay.
Series [15] concerns the target Myosin light chain kinase family member 4 (Homo sapiens) (UniProt Q86YV6). Nature of the series: Inhibition of SgK085 (unknown origin) at 10 uM by Ambit Kinomescan binding assay.
Series [16] deals with STE20-like serine/threonine-protein kinase (Homo sapiens) (UniProt Q9H2G2). Nature of the series: Inhibition of SLK K1 labeling site in human Huh-7 cells at 1 uM by KiNativ Profiling analysis relative to control. The series is classed as cell-based.
Series [17] deals with Rho-associated protein kinase 2 (Homo sapiens) (UniProt O75116). Nature of the series: Inhibition of ROCK2 (unknown origin) at 10 uM by Ambit Kinomescan binding assay. Summed up: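 ATP-site competition binding assay across a panel of more than 420 kinases, with each compound tested at 10 or 1 μM.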
Series [18] has as its target Serine/threonine-protein kinase 16 (Homo sapiens) (UniProt O75716). The series is described as follows: Inhibition of MPSK1 K2 labeling site in human Huh-7 cells at 1 uM by KiNativ Profiling analysis relative to control. The series is classed as cell-based.
The target in series [19] is Mitogen-activated protein kinase kinase kinase kinase 4 (Homo sapiens, UniProt O95819). The series is described as follows: Inhibition of ZC1/HGK K1 labeling site harbouring TGQLAAIKVMDVTEDEEEEIKLEINMLK in human Huh-7 cells at 1 uM by KiNativ Profiling analysis relative to control. The series is classed as cell-based.
Series [20] addresses Tyrosine-protein kinase JAK1 (Homo sapiens) (UniProt P23458). Nature of the series: Inhibition of JAK1 domain2 Lys1 labeling site in human A-375 cells at 0.5 uM by KiNativ Profiling analysis relative to control. Format: cell-based.
In series [21] the target is Misshapen-like kinase 1 (Homo sapiens) (UniProt Q8N4C8). The series is described as follows: Inhibition of ZC3 Lys2 labeling site in human A-375 cells at 5 uM by KiNativ Profiling analysis relative to control. The series is classed as cell-based.

Calls of active or inactive are those of the source. No cut-off for these calls is given here.

Chain of Phosphatidylinositol 4,5-bisphosphate 3-kinase catalytic subunit beta isoform (Homo sapiens) (P42338 whole entry, looked up, canonical isoform): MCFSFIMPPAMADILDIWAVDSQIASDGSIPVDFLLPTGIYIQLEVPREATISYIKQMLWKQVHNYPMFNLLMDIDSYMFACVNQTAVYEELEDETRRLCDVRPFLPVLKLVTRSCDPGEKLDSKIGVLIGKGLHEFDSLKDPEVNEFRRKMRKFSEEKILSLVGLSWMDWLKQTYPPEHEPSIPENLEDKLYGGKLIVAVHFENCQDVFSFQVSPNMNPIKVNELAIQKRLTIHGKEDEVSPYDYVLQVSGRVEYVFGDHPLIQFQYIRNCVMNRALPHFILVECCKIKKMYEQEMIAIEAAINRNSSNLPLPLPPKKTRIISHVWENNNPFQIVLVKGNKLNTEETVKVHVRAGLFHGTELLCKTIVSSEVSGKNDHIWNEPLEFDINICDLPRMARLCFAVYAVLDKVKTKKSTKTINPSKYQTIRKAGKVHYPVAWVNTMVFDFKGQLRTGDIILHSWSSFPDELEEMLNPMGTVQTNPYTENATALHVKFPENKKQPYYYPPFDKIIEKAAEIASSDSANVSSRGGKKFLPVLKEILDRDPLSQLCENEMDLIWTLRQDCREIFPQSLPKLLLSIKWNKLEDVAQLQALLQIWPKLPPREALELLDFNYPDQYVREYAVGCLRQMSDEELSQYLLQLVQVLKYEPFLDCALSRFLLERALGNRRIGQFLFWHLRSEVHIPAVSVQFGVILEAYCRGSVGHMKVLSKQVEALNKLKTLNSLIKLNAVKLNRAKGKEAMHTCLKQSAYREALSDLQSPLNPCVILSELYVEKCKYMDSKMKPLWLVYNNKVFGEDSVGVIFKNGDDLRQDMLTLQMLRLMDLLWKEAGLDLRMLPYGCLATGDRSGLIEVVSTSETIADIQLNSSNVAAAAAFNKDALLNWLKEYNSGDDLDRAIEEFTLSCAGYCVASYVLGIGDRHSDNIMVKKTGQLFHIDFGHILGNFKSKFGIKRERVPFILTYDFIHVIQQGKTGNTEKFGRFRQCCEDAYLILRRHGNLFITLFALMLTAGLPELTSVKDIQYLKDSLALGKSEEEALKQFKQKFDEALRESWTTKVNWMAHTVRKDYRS
Chain of Death-associated protein kinase 1 (Homo sapiens) (P53355 whole entry, looked up): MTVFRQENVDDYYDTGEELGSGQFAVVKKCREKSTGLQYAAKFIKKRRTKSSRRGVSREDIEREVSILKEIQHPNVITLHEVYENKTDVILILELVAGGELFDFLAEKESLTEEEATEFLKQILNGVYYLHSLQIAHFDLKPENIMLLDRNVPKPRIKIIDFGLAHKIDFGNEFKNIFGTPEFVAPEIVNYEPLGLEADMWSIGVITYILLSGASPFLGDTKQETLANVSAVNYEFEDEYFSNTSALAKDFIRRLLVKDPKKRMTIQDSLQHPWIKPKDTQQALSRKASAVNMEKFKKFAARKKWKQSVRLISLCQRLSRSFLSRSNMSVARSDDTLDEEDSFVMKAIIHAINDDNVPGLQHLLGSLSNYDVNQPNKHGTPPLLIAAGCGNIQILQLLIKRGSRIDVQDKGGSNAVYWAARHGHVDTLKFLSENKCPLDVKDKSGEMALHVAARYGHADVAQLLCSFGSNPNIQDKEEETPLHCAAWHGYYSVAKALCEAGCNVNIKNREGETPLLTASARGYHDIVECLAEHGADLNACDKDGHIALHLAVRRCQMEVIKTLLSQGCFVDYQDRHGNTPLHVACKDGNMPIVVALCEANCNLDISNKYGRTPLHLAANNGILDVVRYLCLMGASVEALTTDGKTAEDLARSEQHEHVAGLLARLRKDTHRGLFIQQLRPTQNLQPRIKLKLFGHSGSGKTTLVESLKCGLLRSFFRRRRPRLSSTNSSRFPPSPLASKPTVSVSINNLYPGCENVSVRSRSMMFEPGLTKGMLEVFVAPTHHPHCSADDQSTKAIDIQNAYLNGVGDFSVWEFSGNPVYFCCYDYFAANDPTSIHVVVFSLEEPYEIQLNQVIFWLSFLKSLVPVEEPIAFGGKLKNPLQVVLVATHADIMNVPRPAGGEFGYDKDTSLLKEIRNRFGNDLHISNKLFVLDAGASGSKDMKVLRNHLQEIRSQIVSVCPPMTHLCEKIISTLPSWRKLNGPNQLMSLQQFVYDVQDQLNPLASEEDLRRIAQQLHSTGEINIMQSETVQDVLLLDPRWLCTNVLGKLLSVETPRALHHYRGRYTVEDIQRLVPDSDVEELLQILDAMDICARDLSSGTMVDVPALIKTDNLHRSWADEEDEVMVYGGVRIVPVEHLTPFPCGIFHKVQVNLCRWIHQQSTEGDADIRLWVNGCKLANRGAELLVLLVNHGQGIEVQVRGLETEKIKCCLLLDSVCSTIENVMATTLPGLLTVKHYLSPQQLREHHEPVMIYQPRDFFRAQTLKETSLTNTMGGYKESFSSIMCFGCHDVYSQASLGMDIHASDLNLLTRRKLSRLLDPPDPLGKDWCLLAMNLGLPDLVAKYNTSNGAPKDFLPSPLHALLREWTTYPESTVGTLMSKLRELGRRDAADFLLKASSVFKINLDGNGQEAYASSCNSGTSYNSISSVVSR
Chain of Serine/threonine-protein kinase 16 (Homo sapiens) (O75716 whole entry): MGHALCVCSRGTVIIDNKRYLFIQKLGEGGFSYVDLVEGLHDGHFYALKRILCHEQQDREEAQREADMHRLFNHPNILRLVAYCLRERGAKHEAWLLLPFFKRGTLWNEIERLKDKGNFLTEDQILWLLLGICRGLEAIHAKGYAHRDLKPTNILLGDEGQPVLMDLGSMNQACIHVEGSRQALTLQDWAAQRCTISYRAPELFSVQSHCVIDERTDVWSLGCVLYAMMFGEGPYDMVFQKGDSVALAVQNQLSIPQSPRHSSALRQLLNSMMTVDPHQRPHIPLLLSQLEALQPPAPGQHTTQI
Chain of Cyclin-dependent kinase 10 (Homo sapiens) (Q15131 whole entry): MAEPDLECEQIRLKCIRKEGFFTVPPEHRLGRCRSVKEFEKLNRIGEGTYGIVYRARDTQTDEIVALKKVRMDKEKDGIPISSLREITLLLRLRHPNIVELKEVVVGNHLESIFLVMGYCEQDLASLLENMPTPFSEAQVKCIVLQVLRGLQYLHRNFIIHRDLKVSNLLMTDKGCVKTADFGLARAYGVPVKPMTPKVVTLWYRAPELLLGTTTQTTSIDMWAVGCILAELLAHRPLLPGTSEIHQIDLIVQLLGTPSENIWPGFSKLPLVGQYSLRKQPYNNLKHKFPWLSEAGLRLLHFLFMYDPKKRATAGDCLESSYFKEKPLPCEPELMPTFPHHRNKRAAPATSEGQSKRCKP
Chain of Tyrosine-protein kinase JAK1 (Homo sapiens) (P23458 whole entry, the tested form may be a part): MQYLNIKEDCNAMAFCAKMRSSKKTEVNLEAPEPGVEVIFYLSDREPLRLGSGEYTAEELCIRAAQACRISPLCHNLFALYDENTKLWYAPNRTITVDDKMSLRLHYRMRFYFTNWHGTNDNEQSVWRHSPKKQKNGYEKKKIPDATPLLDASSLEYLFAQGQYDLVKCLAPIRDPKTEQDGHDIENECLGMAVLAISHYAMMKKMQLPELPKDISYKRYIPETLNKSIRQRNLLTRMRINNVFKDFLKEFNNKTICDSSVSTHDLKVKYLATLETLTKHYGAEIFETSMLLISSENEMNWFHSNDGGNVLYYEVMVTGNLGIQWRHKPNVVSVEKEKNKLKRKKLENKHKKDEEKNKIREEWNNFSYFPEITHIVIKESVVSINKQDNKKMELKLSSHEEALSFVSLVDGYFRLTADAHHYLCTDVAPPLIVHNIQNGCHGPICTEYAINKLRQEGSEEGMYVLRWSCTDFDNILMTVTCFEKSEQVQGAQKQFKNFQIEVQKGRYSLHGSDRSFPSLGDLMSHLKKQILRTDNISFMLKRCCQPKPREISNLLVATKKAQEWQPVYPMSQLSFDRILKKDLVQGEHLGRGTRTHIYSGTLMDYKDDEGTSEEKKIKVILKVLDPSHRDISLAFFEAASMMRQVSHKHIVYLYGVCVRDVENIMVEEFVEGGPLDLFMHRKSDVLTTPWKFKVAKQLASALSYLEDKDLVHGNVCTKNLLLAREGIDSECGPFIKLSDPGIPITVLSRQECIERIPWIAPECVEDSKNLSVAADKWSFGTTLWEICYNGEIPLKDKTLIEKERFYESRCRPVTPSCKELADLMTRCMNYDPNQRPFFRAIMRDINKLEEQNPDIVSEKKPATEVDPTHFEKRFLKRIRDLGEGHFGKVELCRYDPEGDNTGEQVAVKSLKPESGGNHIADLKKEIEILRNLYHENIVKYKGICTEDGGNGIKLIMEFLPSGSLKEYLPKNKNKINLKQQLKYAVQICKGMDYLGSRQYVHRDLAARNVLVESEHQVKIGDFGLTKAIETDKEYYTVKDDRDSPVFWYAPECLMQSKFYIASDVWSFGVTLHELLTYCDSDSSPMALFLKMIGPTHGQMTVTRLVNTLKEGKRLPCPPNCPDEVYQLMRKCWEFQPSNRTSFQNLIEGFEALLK
Chain of Mitogen-activated protein kinase 3 (Homo sapiens) (P27361 whole entry, canonical isoform): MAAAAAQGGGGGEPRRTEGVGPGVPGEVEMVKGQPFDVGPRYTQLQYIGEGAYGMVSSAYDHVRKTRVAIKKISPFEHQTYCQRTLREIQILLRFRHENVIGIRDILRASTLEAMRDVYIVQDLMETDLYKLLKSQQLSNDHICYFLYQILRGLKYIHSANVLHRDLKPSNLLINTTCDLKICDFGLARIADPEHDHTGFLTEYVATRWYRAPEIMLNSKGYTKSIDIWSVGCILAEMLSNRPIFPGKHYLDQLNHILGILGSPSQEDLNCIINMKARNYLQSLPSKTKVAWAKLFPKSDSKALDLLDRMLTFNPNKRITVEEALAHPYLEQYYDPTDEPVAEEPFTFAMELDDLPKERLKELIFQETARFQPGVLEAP

For orientation: inhibition means the drop in the measured response relative to a control, in per cent. Consider `CNc1cc(Oc2cc(C(=O)Nc3cc(N4CCN(C)CC4)cc(C(F)(F)F)c3)ccc2C)ncn1`, for which the inhibition is -7.5% in [1], 20.3% in series [2], 59.3% in series [3] and -4.1% in series [4].

The term residual activity denotes the activity still measured, relative to the control. In turn, `CCN1CCN(Cc2ccc(NC(=O)c3ccc(C)c(/C=C/c4cnc5[nH]ccc5c4OC)c3)cc2C(F)(F)F)CC1` gave a residual activity in series [5] of 100%. The percent of control in [6] was 0%. The inhibition in series [7] was 9.1%.

What is called Cmax is the highest concentration seen after dosing. Consider `CCN1CCN(Cc2ccc(NC(=O)c3ccc(C)c(Oc4ccnc5[nH]ccc45)c3)cc2C(F)(F)F)CC1`, for which the inhibition entry in [8], in series [9], in series [14], in [15] and in series [17] was “inactive” in each case. In addition, in [10], the residual activity turned out to be 0%. The inhibition in series [11] is -4.5%; in [13] it was 13.4%; in series [16], 3.5%; in [18], 6.7%; in series [19] it was 7.6%; in [20] it was 30.1%. For the same molecule, the inhibition in series [21] was 92.7%. Besides, the highest concentration (Cmax) in series [12] was found to be 396 ng/mL.
